# Active and inactive are the calls of the source.
# Experiments:
# [1] = target: Mu-type opioid receptor (Rattus norvegicus) (UniProt P33535); experiment: Agonist activity at rat mu opioid receptor expressed in rat C6 glioma cell membranes assessed as stimulation of [35S]GTPgammaS binding measured after 1 hr relative to DAMGO; format: functional
# [2] = target: T1, Kappa-type opioid receptor (Homo sapiens, UniProt P41145); experiment: Agonist activity at human kappa opioid receptor expressed in CHO cell membranes assessed as stimulation of [35S]GTPgammaS binding measured after 1 hr; format: functional
# [3] = target: T1, Kappa-type opioid receptor; experiment: Agonist activity at human kappa opioid receptor expressed in CHO cell membranes assessed as stimulation of [35S]GTPgammaS binding to G protein incubated for 1 hr relative to U69,593; format: functional
# [4] = target: T2, Delta-type opioid receptor (Rattus norvegicus, UniProt P33533); experiment: Agonist activity at rat delta opioid receptor expressed in rat C6 cell membranes assessed as stimulation of [35S]GTPgammaS binding measured after 1 hr; format: functional
# Mus musculus [5] = experiment: Antinociceptive activity in C57BL/6 mouse assessed as increase in latency to tail withdrawal up to 10 mg/kg, ip administered at 30 mins interval measured during compound dosing by warm water tail withdrawal assay relative to control; format: functional
# In short: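 Male C57BL/6 mice, 20–30 g, 8–16 weeks. Saline ip, baseline latency 30 min later; then cumulative ip doses 1, 3.2, 10 mg/kg in 5% DMSO/saline at 30 min intervals, latency read 30 min after each. Tail tip (2–3 cm) in 50°C water, 20 s cutoff; expressed as % MPE (MPE = 20 s).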
# Mu-type opioid receptor [6] = target: T3, Mu-type opioid receptor (Rattus norvegicus, UniProt P33535); experiment: (§1) Agonist activity at rat mu opioid receptor expressed in rat C6 cell membranes assessed as stimulation of [35S]GTPgammaS binding measured after 1 hr; format: functional
# In short: (§2)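 Membranes (10–20 μg protein/tube) from stably transfected cells incubated 1 h at 25°C in 50 mM Tris-HCl, 100 mM NaCl, 5 mM MgCl2, pH 7.4, with 0.1 nM [35S]-GTPγS, 30 μM GDP and varying test concentrations; filtration, scintillation counting.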
# [7] = target: T1, Kappa-type opioid receptor; experiment: Displacement of [3H]diprenorphine from human kappa opioid receptor expressed in CHO cell membranes measured after 1 hr by liquid scintillation counting method
# In short: (§3)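 Competition with 0.2 nM [3H]-diprenorphine on membranes (20 μg protein/tube) from stably transfected cells in 50 mM Tris-HCl pH 7.4, 1 h at room temperature with shaking; GF/C filtration, three washes, scintillation counting. Nonspecific binding defined with 10 μM naloxone.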
# [8] = target: T2, Delta-type opioid receptor; experiment: Displacement of [3H]diprenorphine from rat delta opioid receptor expressed in rat C6 cell membranes measured after 1 hr by liquid scintillation counting method
# Mu-type opioid receptor [9] = target: T3, Mu-type opioid receptor; experiment: Displacement of [3H]diprenorphine from rat mu opioid receptor expressed in rat C6 cell membranes measured after 1 hr by liquid scintillation counting method; in short: as §3
# Mus musculus [10] = experiment: Antinociceptive activity in C57BL/6 mouse assessed as increase in latency to tail withdrawal by measuring time of action at 10 mg/kg, ip administered as bolus dose by warm water tail withdrawal assay; format: functional
# In short: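 Male C57BL/6 mice; saline ip, baseline 30 min later, then single 10 mg/kg ip bolus in 5% DMSO/saline. Tail withdrawal in 50°C water (20 s cutoff) at 5, 15, 30 min and every 30 min until return to baseline; duration = time from dosing to baseline return, done only for fully active compounds.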
# [11] = target: Delta-type opioid receptor (Rattus norvegicus) (UniProt P33533); experiment: Agonist activity at rat delta opioid receptor expressed in rat C6 cell membranes assessed as stimulation of [35S]GTPgammaS binding incubated for 1 hr relative to DPDPE; format: functional
# Rattus norvegicus = species on record: Rattus norvegicus; experiment: Selectivity ratio of Ki for rat delta opioid receptor expressed in rat C6 cell membranes to Ki for rat mu opioid receptor expressed in rat C6 cell membranes; format: cell-based
# In short: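 Competition binding against 0.2 nM [3H]-diprenorphine, using C6 membranes expressing rat MOR or rat DOR (20 μg protein/tube). Run in 50 mM Tris-HCl pH 7.4, 1 h at room temperature with shaking, then filtration and scintillation counting. Nonspecific binding with 10 μM naloxone.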
# [12] = Lipophilicity, log P of the compound; format: physicochemical; details: octanol/water
# [13] = target: Delta-type opioid receptor (Rattus norvegicus) (UniProt P33533); experiment: Agonist activity at rat delta opioid receptor expressed in C6 cell membranes assessed as stimulation of [35S]GTPgammaS binding at 1 uM incubated for 1 hr relative to SNC80; format: functional
# In short: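 Rat DOR in C6 glioma membranes, [35S]-GTPγS binding (0.1 nM, 30 μM GDP, 1 h, 25°C). SNC80 concentration–response run alone and with 1 μM test compound present; stimulation expressed relative to SNC80. Ke = compound concentration/(EC50 shift − 1). Mean of ≥3 assays in duplicate.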
# [14] = target: Delta-type opioid receptor (Rattus norvegicus) (UniProt P33533); experiment: Antagonist activity at rat delta opioid receptor expressed in rat C6 cell membranes assessed as inhibition of SNC80-induced [35S] GTPgammaS binding measured after 1 hr; format: functional
# In short: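 Membranes from rat C6 glioma cells stably expressing rat DOR; [35S]-GTPγS (0.1 nM) binding stimulated by SNC80 concentration–response, alone or with test compound at 1 μM, 1 h at 25°C in 50 mM Tris-HCl, 100 mM NaCl, 5 mM MgCl2, pH 7.4, with 30 μM GDP; filtration and scintillation counting.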
# [15] = target: Mu-type opioid receptor (Rattus norvegicus) (UniProt P33535); experiment: as §1; format: functional; in short: as §2
# T1 sequence (P41145 whole entry): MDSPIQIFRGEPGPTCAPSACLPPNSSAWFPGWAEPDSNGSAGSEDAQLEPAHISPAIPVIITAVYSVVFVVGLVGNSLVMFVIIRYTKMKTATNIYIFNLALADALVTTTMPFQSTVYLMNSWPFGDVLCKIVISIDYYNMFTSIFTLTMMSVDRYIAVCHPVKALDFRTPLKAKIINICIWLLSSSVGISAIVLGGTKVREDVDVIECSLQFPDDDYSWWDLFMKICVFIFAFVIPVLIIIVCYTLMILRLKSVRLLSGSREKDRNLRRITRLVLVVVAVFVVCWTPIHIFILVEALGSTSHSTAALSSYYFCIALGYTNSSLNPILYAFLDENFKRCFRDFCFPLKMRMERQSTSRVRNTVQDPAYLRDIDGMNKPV
# T2 sequence (P33533 whole entry): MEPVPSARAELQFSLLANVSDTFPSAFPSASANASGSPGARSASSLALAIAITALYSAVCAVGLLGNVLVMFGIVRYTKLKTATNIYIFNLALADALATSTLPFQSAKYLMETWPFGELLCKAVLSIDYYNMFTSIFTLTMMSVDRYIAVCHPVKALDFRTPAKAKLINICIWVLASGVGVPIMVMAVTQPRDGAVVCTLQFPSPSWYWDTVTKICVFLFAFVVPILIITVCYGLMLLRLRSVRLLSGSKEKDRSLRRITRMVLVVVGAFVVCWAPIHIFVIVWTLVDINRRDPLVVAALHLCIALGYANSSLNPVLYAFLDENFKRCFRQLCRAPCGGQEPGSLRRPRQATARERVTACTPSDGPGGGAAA
# Delta-type opioid receptor (Rattus norvegicus), sequence (P33533 whole entry): as above
# Mu-type opioid receptor (Rattus norvegicus), sequence (P33535 whole entry): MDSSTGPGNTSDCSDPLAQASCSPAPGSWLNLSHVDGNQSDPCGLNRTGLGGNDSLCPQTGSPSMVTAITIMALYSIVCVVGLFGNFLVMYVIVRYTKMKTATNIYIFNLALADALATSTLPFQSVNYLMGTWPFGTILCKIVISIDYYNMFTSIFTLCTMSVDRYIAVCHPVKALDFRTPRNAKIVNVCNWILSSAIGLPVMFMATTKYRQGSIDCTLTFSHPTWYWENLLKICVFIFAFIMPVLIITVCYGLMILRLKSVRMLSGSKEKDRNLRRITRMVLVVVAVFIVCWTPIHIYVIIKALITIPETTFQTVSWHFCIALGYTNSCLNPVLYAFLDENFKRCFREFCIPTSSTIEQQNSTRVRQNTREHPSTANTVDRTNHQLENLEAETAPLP
# T3 sequence (P33535 whole entry): as above
SMILES,Efficacy [1],EC50 ([2]; cho),Efficacy [3],EC50 ([4]; c6),MPE (Mus musculus [5]),EC50 (Mu-type opioid receptor [6]) [nM],Ki [7] [nM],Ki [8] [nM],Ki (Mu-type opioid receptor [9]) [nM],Time (Mus musculus [10]) [min],Efficacy [11],EC50 ([2]; read-out: EC50) [nM],Ratio Ki (Rattus norvegicus),logP [12],Activity [13] [%],Ke [14] [nM],Activity [15],EC50 ([4]; read-out: EC50) [nM]
Cc1cc(O)cc(C)c1C[C@H](N)C(=O)N[C@@H]1CCN(C(=O)c2ccccc2)c2ccc(Cc3ccc4ccccc4c3)cc21.O=C(O)C(F)(F)F,57%,Not Active,inactive,Not Active,100%,7.9,160,0.46,0.26,150,–,–,–,–,–,–,–,–
Cc1cc(O)cc(C)c1C[C@H](N)C(=O)N[C@@H]1CCN(S(C)(=O)=O)c2ccc(CN3CCc4ccccc4C3)cc21.O=C(O)C(F)(F)F,114%,–,51%,Not Active,100%,0.12,1.1,0.98,0.11,90,inactive,45,9,3.1,100,0.85,–,–
Cc1cc(O)cc(C)c1C[C@H](N)C(=O)N[C@@H]1CCNc2ccc(Cc3ccccc3)cc21.O=C(O)C(F)(F)F,–,–,–,–,100%,–,–,–,–,120,–,–,–,3.8,–,–,–,–
Cc1cc(O)cc(C)c1C[C@H](N)C(=O)N[C@@H]1CCN(C(=O)c2ccccc2)c2ccc(Cc3ccc4c(c3)OCCO4)cc21.O=C(O)C(F)(F)F,inactive,–,60%,Not Active,inactive,–,240,0.22,1.5,–,inactive,> 500,0.2,4.4,–,–,inactive,–
CC(=O)N1CC[C@@H](NC(=O)[C@@H](N)Cc2c(C)cc(O)cc2C)c2cc(CN3CCc4ccccc4C3)ccc21.O=C(O)C(F)(F)F,96%,–,41%,Not Active,100%,6,0.78,0.89,0.19,240,inactive,190,5,3.2,–,–,–,–
Cc1cc(O)cc(C)c1C[C@H](N)C(=O)N[C@@H]1CCN(S(C)(=O)=O)c2ccc(Cc3cc4ccccc4o3)cc21.O=C(O)C(F)(F)F,102%,–,61%,Not Active,inactive,0.34,8,1,0.05,–,inactive,> 500,20,3.8,–,–,–,–
Cc1cc(O)cc(C)c1C[C@H](N)C(=O)N[C@@H]1CCN(S(C)(=O)=O)c2ccc(Cc3ccccc3)cc21.O=C(O)C(F)(F)F,98%,–,60%,–,100%,0.23,8,0.41,0.06,60,22%,121,7,3.3,–,–,–,12
Cc1cc(O)cc(C)c1C[C@H](N)C(=O)N[C@@H]1CCNc2ccc(Cc3cnc4ccccc4c3)cc21.O=C(O)C(F)(F)F,84%,Not Active,inactive,Not Active,inactive,2.2,16,1.5,0.1,–,inactive,–,15,3.7,–,–,–,–
Cc1cc(O)cc(C)c1C[C@H](N)C(=O)N[C@@H]1CCN(C(=O)C2CC2)c2ccc(Cc3ccc4ccccc4c3)cc21,85%,–,38%,–,inactive,0.42,117,0.37,0.05,–,32%,> 500,7,5.1,–,–,–,1.9
Cc1cc(O)cc(C)c1C[C@H](N)C(=O)N[C@@H]1CCN(C(=O)C2CC2)c2ccc(Cc3ccc4c(c3)OCCO4)cc21.O=C(O)C(F)(F)F,36%,Not Active,inactive,Not Active,inactive,6,412,0.19,0.28,–,inactive,–,0.7,3.7,–,–,–,–
